{
  "source": "ChEMBL document CHEMBL1148948",
  "about": "“Biotransformation of nobiletin by Aspergillus niger and the antimutagenic activity of a metabolite, 4'-hydroxy-5,6,7,8,3'-pentamethoxyflavone” (2004)",
  "key": {"Salmonella typhimurium [1]": {"tested_on": "Salmonella typhimurium", "assay": "Inhibition of activated MeIQ-induced SOS response to alteration in DNA synthesis in Salmonella Typhimurium TA1535 carrying pSK1002 containing umuC'-lacZ fused gene at 0.6 mM", "format": "functional, Salmonella enterica subsp. enterica serovar Typhimurium", "set-up": "scale not given: the % may be the effect or the level left", "method_in_brief": "(§1)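 S. typhimurium TA1535/pSK1002 (umuC′-′lacZ fusion on the plasmid). The overnight culture was diluted 50-fold in fresh TGA medium and grown at 37 °C to A600 0.25-0.30. SOS induction was read as β-galactosidase activity in Miller units. The S9 mix used rat liver S9 (phenobarbital/5,6-benzoflavone-pretreated males) with G-6-P, NADH and NADPH cofactors.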"}, "Salmonella typhimurium [2]": {"tested_on": "Salmonella typhimurium", "assay": "Inhibition of MeIQ-induced SOS response to alteration in DNA synthesis in Salmonella Typhimurium TA1535 carrying pSK1002 containing umuC'-lacZ fused gene", "format": "functional, Salmonella enterica subsp. enterica serovar Typhimurium", "conditions": "Salmonella enterica, read-out: ID50 (the source's name)", "method_in_brief": "as §1"}, "Salmonella typhimurium [3]": {"tested_on": "Salmonella typhimurium", "assay": "Inhibition of Trp-P-1-induced SOS response to alteration in DNA synthesis in Salmonella Typhimurium TA1535 carrying pSK1002 containing umuC'-lacZ fused gene at 0.6 mM", "format": "functional, Salmonella enterica subsp. enterica serovar Typhimurium", "set-up": "scale not given: the % may be the effect or the level left", "method_in_brief": "as §1"}, "Salmonella typhimurium [4]": {"tested_on": "Salmonella typhimurium", "assay": "Inhibition of MeIQ-induced SOS response to alteration in DNA synthesis in Salmonella Typhimurium TA1535 carrying pSK1002 containing umuC'-lacZ fused gene at 0.6 mM", "format": "functional, Salmonella enterica subsp. enterica serovar Typhimurium", "set-up": "scale not given: the % may be the effect or the level left", "method_in_brief": "as §1"}, "Salmonella typhimurium [5]": {"tested_on": "Salmonella typhimurium", "assay": "Inhibition of furyfuramide-induced SOS response to alteration in DNA synthesis in Salmonella Typhimurium TA1535 carrying pSK1002 containing umuC'-lacZ fused gene at 0.6 mM", "format": "functional, Salmonella enterica subsp. enterica serovar Typhimurium", "set-up": "scale not given: the % may be the effect or the level left", "method_in_brief": "as §1"}, "Salmonella typhimurium [6]": {"tested_on": "Salmonella typhimurium", "assay": "Antimutagenic activity in Salmonella Typhimurium TA1535 carrying pSK1002 containing umuC'-lacZ fused gene assessed as suppression of Trp-P-1-induced SOS response to alteration in DNA synthesis measured by beta-galactosidase activity by Umu test", "format": "functional, organism-based", "conditions": "Salmonella enterica subsp. enterica serovar Typhimurium", "method_in_brief": "as §1"}, "Salmonella typhimurium [7]": {"tested_on": "Salmonella typhimurium", "assay": "Antimutagenic activity in Salmonella Typhimurium TA1535 carrying pSK1002 containing umuC'-lacZ fused gene assessed as suppression of MeIQ-induced SOS response to alteration in DNA synthesis measured by beta-galactosidase activity by Umu test", "format": "functional, organism-based", "conditions": "Salmonella enterica subsp. enterica serovar Typhimurium", "method_in_brief": "as §1"}, "Salmonella typhimurium [8]": {"tested_on": "Salmonella typhimurium", "assay": "Antimutagenic activity in Salmonella Typhimurium TA1535 carrying pSK1002 containing umuC'-lacZ fused gene assessed as suppression of furyfuramide-induced SOS response to alteration in DNA synthesis measured by beta-galactosidase activity by Umu test", "format": "functional, organism-based", "conditions": "Salmonella enterica subsp. enterica serovar Typhimurium", "method_in_brief": "as §1"}, "Salmonella typhimurium [9]": {"tested_on": "Salmonella typhimurium", "assay": "Antimutagenic activity in Salmonella Typhimurium TA1535 carrying pSK1002 containing umuC'-lacZ fused gene assessed as suppression of activated Trp-P-1-induced SOS response to alteration in DNA synthesis at 0.05 mM measured by beta-galactosidase activity by Umu test", "format": "functional, Salmonella enterica subsp. enterica serovar Typhimurium", "method_in_brief": "as §1"}, "Salmonella typhimurium [10]": {"tested_on": "Salmonella typhimurium", "assay": "Antimutagenic activity in Salmonella Typhimurium TA1535 carrying pSK1002 containing umuC'-lacZ fused gene assessed as suppression of Trp-P-1-induced SOS response to alteration in DNA synthesis at 0.05 mM measured by beta-galactosidase activity by Umu test", "format": "functional, Salmonella enterica subsp. enterica serovar Typhimurium", "method_in_brief": "as §1"}, "Salmonella typhimurium [11]": {"tested_on": "Salmonella typhimurium", "assay": "Antimutagenic activity in Salmonella Typhimurium TA1535 carrying pSK1002 containing umuC'-lacZ fused gene assessed as suppression of activated MeIQ-induced SOS response to alteration in DNA synthesis at 0.05 mM measured by beta-galactosidase activity by Umu test", "format": "functional, Salmonella enterica subsp. enterica serovar Typhimurium", "method_in_brief": "as §1"}, "Salmonella typhimurium [12]": {"tested_on": "Salmonella typhimurium", "assay": "Antimutagenic activity in Salmonella Typhimurium TA1535 carrying pSK1002 containing umuC'-lacZ fused gene assessed as suppression of MeIQ-induced SOS response to alteration in DNA synthesis at 0.05 mM measured by beta-galactosidase activity by Umu test", "format": "functional, Salmonella enterica subsp. enterica serovar Typhimurium", "method_in_brief": "as §1"}, "Salmonella typhimurium [13]": {"tested_on": "Salmonella typhimurium", "assay": "Antimutagenic activity in Salmonella Typhimurium TA1535 carrying pSK1002 containing umuC'-lacZ fused gene assessed as suppression of 0.1 j/M2 UV light-induced SOS response to alteration in DNA synthesis at 0.05 mM measured by beta-galactosidase activity by Umu test", "format": "functional, Salmonella enterica subsp. enterica serovar Typhimurium", "method_in_brief": "as §1"}, "Salmonella typhimurium [14]": {"tested_on": "Salmonella typhimurium", "assay": "Antimutagenic activity in Salmonella Typhimurium TA1535 carrying pSK1002 containing umuC'-lacZ fused gene assessed as suppression of furyfuramide-induced SOS response to alteration in DNA synthesis at 0.05 mM measured by beta-galactosidase activity by Umu test", "format": "functional, Salmonella enterica subsp. enterica serovar Typhimurium", "method_in_brief": "as §1"}, "Salmonella typhimurium [15]": {"tested_on": "Salmonella typhimurium", "assay": "Antimutagenic activity in Salmonella Typhimurium TA1535 carrying pSK1002 containing umuC'-lacZ fused gene assessed as suppression of activated Trp-P-1-induced SOS response to alteration in DNA synthesis at 0.1 mM measured by beta-galactosidase activity by Umu test", "format": "functional, Salmonella enterica subsp. enterica serovar Typhimurium", "method_in_brief": "as §1"}, "Salmonella typhimurium [16]": {"tested_on": "Salmonella typhimurium", "assay": "Antimutagenic activity in Salmonella Typhimurium TA1535 carrying pSK1002 containing umuC'-lacZ fused gene assessed as suppression of Trp-P-1-induced SOS response to alteration in DNA synthesis at 0.1 mM measured by beta-galactosidase activity by Umu test", "format": "functional, Salmonella enterica subsp. enterica serovar Typhimurium", "method_in_brief": "as §1"}, "Salmonella typhimurium [17]": {"tested_on": "Salmonella typhimurium", "assay": "Antimutagenic activity in Salmonella Typhimurium TA1535 carrying pSK1002 containing umuC'-lacZ fused gene assessed as suppression of activated MeIQ-induced SOS response to alteration in DNA synthesis at 0.1 mM measured by beta-galactosidase activity by Umu test", "format": "functional, Salmonella enterica subsp. enterica serovar Typhimurium", "method_in_brief": "as §1"}, "Salmonella typhimurium [18]": {"tested_on": "Salmonella typhimurium", "assay": "Antimutagenic activity in Salmonella Typhimurium TA1535 carrying pSK1002 containing umuC'-lacZ fused gene assessed as suppression of MeIQ-induced SOS response to alteration in DNA synthesis at 0.1 mM measured by beta-galactosidase activity by Umu test", "format": "functional, Salmonella enterica subsp. enterica serovar Typhimurium", "method_in_brief": "as §1"}},
  "note": "Active and inactive are the calls of the source. No cut-off for these calls is given here.",
  "data": [
    {"compound": "COc1cc(-c2cc(=O)c3c(OC)c(OC)c(OC)c(OC)c3o2)ccc1O", "values": [
      {"measurement": "Activity", "setting": "Salmonella typhimurium [1]", "result": 58.2, "unit": "%"},
      {"measurement": "IC50", "setting": "Salmonella typhimurium [2]", "result": 40, "unit": "µM"},
      {"measurement": "Activity", "setting": "Salmonella typhimurium [3]", "result": 72.4, "unit": "%"},
      {"measurement": "Activity", "setting": "Salmonella typhimurium [4]", "result": 80.9, "unit": "%"},
      {"measurement": "Activity", "setting": "Salmonella typhimurium [5]", "result": 28.7, "unit": "%"},
      {"measurement": "Activity", "setting": "Salmonella typhimurium [6]", "result": "Active"},
      {"measurement": "Activity", "setting": "Salmonella typhimurium [7]", "result": "Active"},
      {"measurement": "Activity", "setting": "Salmonella typhimurium [8]", "result": "Active"},
      {"measurement": "Activity", "setting": "Salmonella typhimurium [9]", "result": 283.7, "unit": "Miller_unit"},
      {"measurement": "Activity", "setting": "Salmonella typhimurium [10]", "result": 299.6, "unit": "Miller_unit"},
      {"measurement": "Activity", "setting": "Salmonella typhimurium [11]", "result": 394, "unit": "Miller_unit"},
      {"measurement": "Activity", "setting": "Salmonella typhimurium [12]", "result": 267.7, "unit": "Miller_unit"},
      {"measurement": "Activity", "setting": "Salmonella typhimurium [13]", "result": 574.1, "unit": "Miller_unit"},
      {"measurement": "Activity", "setting": "Salmonella typhimurium [14]", "result": 551.2, "unit": "Miller_unit"},
      {"measurement": "Activity", "setting": "Salmonella typhimurium [15]", "result": 233.2, "unit": "Miller_unit"},
      {"measurement": "Activity", "setting": "Salmonella typhimurium [16]", "result": 285.4, "unit": "Miller_unit"},
      {"measurement": "Activity", "setting": "Salmonella typhimurium [17]", "result": 376.3, "unit": "Miller_unit"},
      {"measurement": "Activity", "setting": "Salmonella typhimurium [18]", "result": 232.6, "unit": "Miller_unit"}
    ]}
  ]
}
